Assay outcomes: PubChem, The Scripps Research Institute Molecular Screening Center
Sampled rows, rich in hits. Any-hit rate of the full collection: about 4.3%.
CHO parental Ca: ATP-evoked calcium signal inhibitors, parental CHO, primary screen, counter-screen for OX1R antagonist project, cell-based, fluorescence, Fluo-8 calcium dye | AID 463079, 2010 | inhibition, % at 5.6 µM | parental CHO-K1, ATP-induced calcium, Fluo-8 fluorescence | 330,000 tested, 0.63% active;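 active means inhibition above that plate's mean sample inhibition plus 3 SD, cut at about 26% in these data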;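 further: 0% = ATP-challenged DMSO wells and 100% = DMSO wells without ATP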
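Material – parental CHO cells · Reagent – ATP stimulus · Compound – single nominal dose of 5.6 µM per compound · Detection – Fluo-8 fluorescence · Read-out basis – percent inhibition of calcium signal · Controls – ATP-challenged DMSO wells low, unchallenged DMSO wells high · Repeats – no replicates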
OX1R antag-1: antagonists of human orexin 1 receptor (OX1R); OX1R-expressing cells, FRET antagonist read-out; inhibition, % at 6.6 µM; 330,000 tested, 1.8% active; AID 485270, 2010; in the data active means inhibition mostly above about 38%, no sharp cut-off; inactive means mostly below about 40%;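 further: 0% = agonist challenge alone and 100% = reference antagonist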
TAAR1 ag: human TAAR1 agonists, primary screen, Fluo-8 calcium fluorescence, CHO RD-HGA16 cells; vehicle wells 0%, saturating PEA agonist 100%; AID 624467, 2012; Trace amine-associated receptor 1 (Homo sapiens), Q96RJ0; 360,000 tested, 0.99% active; activation, % at 3 µM;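 active means activation above the mean activation of all test compounds in the run plus 3 SD, cut at about 38% in these data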
Target sequence (Q96RJ0 whole entry, looked up): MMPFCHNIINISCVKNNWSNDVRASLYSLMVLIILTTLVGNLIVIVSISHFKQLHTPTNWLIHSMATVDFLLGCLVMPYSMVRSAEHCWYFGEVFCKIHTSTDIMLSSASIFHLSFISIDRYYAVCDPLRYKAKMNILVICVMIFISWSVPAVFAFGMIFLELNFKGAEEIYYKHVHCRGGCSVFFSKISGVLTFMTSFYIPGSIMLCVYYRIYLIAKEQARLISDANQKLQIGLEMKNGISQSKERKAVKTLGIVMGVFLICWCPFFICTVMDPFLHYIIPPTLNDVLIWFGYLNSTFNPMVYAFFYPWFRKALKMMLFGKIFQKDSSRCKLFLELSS
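test system = CHO RD-HGA16 cells carrying human TAAR1 plus Gα16 | schedule = 17-24 h seeding, 75 min 37 °C dye, 30 min RT | compound dosing = 3 µM single concentration | control set = DMSO and PEA EC100 | replicates = n 1 | signal = Fluo-8 fluorescence, 5 s baseline then 140 s kinetic read | measure = percent activation vs PEA EC100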
GalR3 antagonist: GalR3 antagonists in HEK293 cells, primary screen, cell-based, fluorescence readout. inhibition, % at 3 µM. AID 651719, 2012. HEK293 GalR3-CNG cAMP membrane potential fluorescence; galR3 body fused to GalR1 C-terminus. 360,000 tested, 0.44% active;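 active means inhibition above the screen-wide average plus 3 SD, cut at about 13% in these data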;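 further: forskolin and galanin both at EC90 stimulate the cells; cAMP rise reported by CNG channel membrane potential dye signal; 0% = forskolin plus galanin with DMSO and 100% = forskolin alone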
Target sequence (O60755 1-299 limits assumed): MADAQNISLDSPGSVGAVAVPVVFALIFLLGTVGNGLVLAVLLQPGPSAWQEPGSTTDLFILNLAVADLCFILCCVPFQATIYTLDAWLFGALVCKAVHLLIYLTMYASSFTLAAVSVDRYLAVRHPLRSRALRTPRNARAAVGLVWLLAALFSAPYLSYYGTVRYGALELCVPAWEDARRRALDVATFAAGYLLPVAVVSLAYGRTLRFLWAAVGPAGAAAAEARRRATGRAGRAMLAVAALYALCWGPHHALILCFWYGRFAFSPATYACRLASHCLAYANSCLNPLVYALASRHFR
OX1R antag-2: OX1R (HCRTR1) antagonists, primary screen, fluorescence, CHO/OX1R cells, Fluo-8 calcium, orexin A; Fluo-8 calcium fluorescence; inhibition, % at 5 µM; 330,000 tested, 0.43% active; Orexin/Hypocretin receptor type 1 (Homo sapiens), O43613; AID 434989, 2010;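 active means inhibition above its plate's threshold, mean inhibition of all tested compounds on the plate plus 3 SD, cut at about 37% in these data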;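 further: 0% = orexin A challenge wells and 100% = SB-334867-A antagonist wells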
TAAR1 antagonist: human TAAR1 antagonists, primary screen, Fluo-8 calcium fluorescence, CHO RD-HGA16 cells; Trace amine-associated receptor 1 (Homo sapiens), Q96RJ0; inhibition, % at 3 µM; 360,000 tested, 1.5% active; antagonist;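 active means inhibition above a per-plate cutoff, the mean inhibition of test compounds on that plate plus 3 SD, cut at about 49% in these data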;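 further: 0% = DMSO plus EC80 beta-PEA response and 100% = DMSO alone without agonist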
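Assay system: RD-HGA16 CHO cells with stable hTAAR1 and Gα16 / Reagent: EC80 β-phenethylamine stimulus / Doses: 3 µM, single point / Timing: dye loading 75 min at 37 °C, then 30 min room temperature / Measured by: Fluo-8 intracellular calcium dye fluorescence, real-time kinetic reads / Controls: vehicle wells and EC80 agonist wells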
GalR3 conf: GalR3 antagonist hit confirmation, cell-based, fluorescence, triplicate; shares compounds with GalR3 antagonist; HEK293 GalR3 CNG cAMP biosensor, membrane potential fluorescence; galR3 fused to GalR1 carboxy tail; challenged with forskolin and galanin at EC90; inhibition, % at 3 µM; 1,600 tested, 59% active; AID 652245, 2013;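 active means inhibition above the primary screen's cutoff, the mean inhibition of all screened compounds plus 3 SD, cut at about 13% in these data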;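 further: 0% = forskolin plus galanin and 100% = forskolin alone with DMSO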
HEK-CNG parental: nonspecific cAMP agonists in parental HEK-CNG cells, counter-screen for GalR3 antagonist project, cell-based, fluorescence, high throughput; shares compounds with GalR3 antagonist; HEK293-CNG parental cells, cAMP membrane potential fluorescence; normalised: DMSO wells 0%, forskolin wells 100%; activation, % at 3 µM; 1,600 tested, 10% active; in the data active means activation above about 1.3%
Starred values were filed as active, the others as inactive; . = no result given.

SMILES	CHO parental Ca	OX1R antag-1	TAAR1 ag	GalR3 antagonist	OX1R antag-2	TAAR1 antagonist	GalR3 conf	HEK-CNG parental
C[C@H](NC(=O)c1[nH]cnc1C(=O)N[C@@H](C)CO)c1ccccc1	.	.	0	-5	.	0	.	.
CCNC(=O)c1ccc(NC(=O)CC2SC(N3CCCCC3)=NC2=O)cc1 (configuration not stated)	-10	5	-2	16*	-25	-10	6	0
COC(=O)CNC(=O)CN1c2cccc3cccc(c23)S1(=O)=O	2	29	2	13*	5	-4	0	0
O=C(NN(C(=O)c1ccccc1)c1cccs1)c1ccccc1	.	.	0	-8	.	-12	.	.
CC(C)NC(=O)N1CCCN(c2nc3ccc(Cl)cc3s2)CC1	-5	-1	-1	20*	-21	-10	7	0
O=C(Cc1ccc(Cl)cc1Cl)Nc1ccncc1Cl	31*	22	1	45*	1	16	67*	1
Cc1ccc(N2C(=O)c3cccc4c([N+](=O)[O-])ccc(c34)C2=O)c2cccnc12	-16	18	1	14*	15	-18	17*	0
CCCCNC(=O)N(CC)c1c(N)n(Cc2ccccc2)c(=O)[nH]c1=O	-3	21	4	13*	-13	-23	3	0
COc1cc(/C=N\Nc2cc(=O)n(C)c(=O)n2C)ccc1O	-13	14	6	-4	-13	-6	.	.
COCCNC(=O)C1CC(c2ccc(C(F)(F)F)cc2)=NO1 (configuration not stated)	2	20	14	-3	4	-13	.	.
COc1ccc(CC(=O)N2CCN(c3ccc(C4=NNC(=O)CC4C)cc3)CC2)cc1 (configuration not stated)	-14	33	7	76*	-15	11	87*	0
COc1ccc(-c2cc(CNC(=O)CN3CCN(C)CC3)on2)cc1	-12	-1	-1	13*	-15	-4	-5	0
COc1cccc(C(C)(O)c2nc(-c3ccc(N(C)C)cc3)cs2)c1 (configuration not stated)	.	.	1	96*	.	11	101*	-1
O=C(c1cccc([N+](=O)[O-])c1)N(c1ccccn1)c1ccccn1	-1	13	-1	-11	9	-8	.	.
O=C(c1ccco1)N1CCCC(N2CCN(c3cccc(C(F)(F)F)c3)CC2)C1 (configuration not stated)	-24	16	-2	-4	-27	-11	.	.
O=C(Nc1ccc(Br)c2ccccc12)c1ccc2ccccc2c1O	26	41*	5	78*	-17	3	90*	0
COc1ccc(-c2cc3nc(C)cc(N)n3n2)cc1	-8	4	1	-3	-18	-6	.	.
Cc1ccc([N+](=O)[O-])cc1S(=O)(=O)N1CCCC1	-3	33	1	.	-15	8	0	0
O=C(O)CCC(=O)Nc1cccc(-c2nnc(-c3ccccc3)o2)c1	-2	-7	5	-4	-19	-13	.	.
CCCCCCSc1cccc(-c2nc3cc(C)ccn3c2NCc2ccccc2)c1	-19	38	1	-8	-31	-26	.	.
CCOC(=O)C1(Cc2ccccc2)CCCN(C(=O)c2cnn(CC)c2)C1 (configuration not stated)	-3	5	1	-7	-7	-17	.	.
COc1cc(CCCN2C(=O)C(=O)NC[C@@H]2Cc2ccc(O)cc2)cc(OC)c1OC	-2	4	8	16*	-11	-3	3	1
FC(F)(F)c1cnc(N2CCCN(C(=S)Nc3ccccc3)CC2)c(Cl)c1	-5	7	5	40*	-10	9	80*	0
O=C(c1cc(COc2ccc3ncccc3c2)on1)N1CCCC1	20	29	5	101*	2	-24	30*	0
C/C(=N\NC(=O)c1nnn(-c2nonc2N)c1CN(C)c1ccccc1)c1ccc(O)cc1	-19	27	2	1	22	4	.	.
SMILES	CHO parental Ca	OX1R antag-1	TAAR1 ag	GalR3 antagonist	OX1R antag-2	TAAR1 antagonist	GalR3 conf	HEK-CNG parental
CCN(CC)c1ccc(Nc2cc3n(c(=O)n2)CCc2cc(OC)c(OC)cc2-3)cc1	-18	-2	5	47*	-21	10	64*	0
Cc1ccc(/C(N)=N/OC(=O)CCC2CCCC2)cc1	1	5	0	13*	7	-20	-2	0
Cn1c(=O)c2c(ncn2Cc2ccc(Cl)cc2)n(C)c1=O	-4	15	2	15*	-28	-6	0	0
O=[N+]([O-])c1ccc(/C=N/Nc2nc(NCc3ccccc3)nc(N3CCOCC3)n2)cc1	-26	25	2	1	-13	-1	.	.
CCCCOc1ccc(C(=O)NN2CCOCC2)cc1	-7	4	1	-1	-7	-18	.	.
CN(Cc1ccccc1)C1=CC(=[N+]2CCCC2)CC(C)(C)C1	9	15	2	59*	4	-1	65*	2.3*
COc1ccc(CCC(=O)NCCOc2ccccc2Cl)cc1	-18	1	15	2	-19	-21	.	.
CCn1cc(CN(C)S(=O)(=O)c2ccc3ccccc3c2)c(C)n1	-5	35	3	71*	3	15	103*	0
CC1(C(=O)NS(=O)(=O)c2cccc(C#N)c2)CCN1C(=O)C/C=C/c1ccccc1 (configuration not stated)	.	.	0	0	.	-5	.	.
CCCCn1nnnc1SCC(=O)Nc1ccc(F)cc1	-5	21	9	-3	-23	2	.	.
COc1ccc(-c2c3c(cc4ncn(Cc5ccccc5)c24)COC3=O)cc1	-16	10	13	27*	-17	16	52*	0
